These results are taken from ChEMBL document CHEMBL1148152, “Syncarpamide, a new antiplasmodial (+)-norepinephrine derivative from Zanthoxylum syncarpum” (J Nat Prod, 2004).

Data set [1] deals with Plasmodium falciparum. Kind of data set: Antiplasmodial activity against Plasmodium falciparum D6. In kind it is functional, organism-based.
The next data set concerns Cryptococcus neoformans. The experiment in a line: […] activity against Cryptococcus neoformans ATCC 90113 by antimicrobial susceptibility test. It is filed as functional, organism-based. In a few lines: (§1)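 Modified 96-well microplate broth assay run on purified compounds, giving IC50 and MIC values, against ATCC strains C. albicans 90028, C. neoformans 90113, and S. aureus 6535 and 33591. Amphotericin B and rifampin served as positive controls, with DMSO as the negative control.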

The test system of data set [2] is Plasmodium falciparum. Kind of data set: Antiplasmodial activity against Plasmodium falciparum W2. It is filed as functional, organism-based.
Data set [3] deals with Staphylococcus aureus. The experiment in a line: Antibacterial activity against Staphylococcus aureus ATCC 6535 by antimicrobial susceptibility test. It is filed as functional, organism-based. The method in brief: as §1
Data set [4] has as its system Staphylococcus aureus. The experiment in a line: Antibacterial activity against Staphylococcus aureus ATCC 33591 by antimicrobial susceptibility test. It is filed as functional, organism-based. In a few lines: as §1
The test system of the next data set is Candida albicans. Kind of data set: Antifungal activity against Candida albicans B311 ATCC 90028 by antimicrobial susceptibility test. In kind it is functional, organism-based. The method in brief: as §1
In data set [5] the test system is Vero. The experiment in a line: Cytotoxicity against african green monkey Vero cells at 56.42 uM. It is filed as cell-based. The settings on record: chlorocebus sabaeus.
The subject of data set [6] is Vero. Kind of data set: Cytotoxicity against african green monkey Vero cells. The settings on record: chlorocebus sabaeus. It is filed as cell-based. In a few lines:
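Cytotoxicity assay with doxorubicin and 5-fluorouracil as positive controls and DMSO as the vehicle (negative) control.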

Each structure is given as a SMILES string. Calls of active or inactive are those of the source. The calls are words filed in the database; no cut-off is given here.

Regarding `CC(C)(O)[C@@H]1Cc2cc3ccc(=O)oc3cc2O1`, the result in the data set with Plasmodium falciparum [1], with Cryptococcus neoformans, in the data set with Plasmodium falciparum [2], in the data set on Staphylococcus aureus [3], in the data set with Staphylococcus aureus [4] and in the data set on Candida albicans was inactive.
In general, IC50 refers to the concentration at which inhibition is half-maximal. For `COc1c(O)ccc2c1cnc1c3cc4c(cc3ccc21)OCO4` [DECARINE], the results for the IC50 in the data set with Plasmodium falciparum [1] and with Plasmodium falciparum [2] were 1440 nM and 880 nM, respectively. Further, the outcome in the data set on Cryptococcus neoformans, with Staphylococcus aureus [3] and in the data set on Staphylococcus aureus [4] was Active. Moreover, the Activity result in the data set on Vero [5] is listed as “Active”; in the data set with Vero [6], “Not Active”.
For `COc1ccc([C@@H](CNC(=O)/C=C/c2ccccc2)OC(=O)/C=C/c2ccccc2)cc1OC` [SYNCARPAMIDE], the results for the IC50 in the data set with Plasmodium falciparum [1] and in the data set on Plasmodium falciparum [2] were 2040 nM and 3060 nM, respectively. The Activity entry with Vero [6] was “Not Active”.
